In ChEMBL document CHEMBL1132284, “Potent, orally active GPIIb/IIIa antagonists containing a nipecotic acid subunit. Structure-activity studies leading to the discovery of RWJ-53308” (J Med Chem, 1999):

Assays:
Canis familiaris [1] = assay: Ex vivo duration of inhibition of ADP-induced canine platelet aggregation by 3 mg/kg.; format: functional, Canis lupus familiaris
In short: (§1)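 Fasted mongrel dogs (8–22 kg, n = 3) given compound orally by stomach tube in 10 mL water. Citrated cephalic-vein blood drawn pre-dose and at 30, 60, 90, 120, 180, 240, 360 min. PRP adjusted to 300 000/μL with PPP, warmed 2 min at 37 °C, and aggregated with 20 μM ADP, read as light transmission. Inhibition is drug versus vehicle; duration is time at ≥50% inhibition.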

Homo sapiens = species on record: Homo sapiens; assay: In vitro inhibitory potency against human gel filtered platelet (GFP) aggregation; format: functional
In short: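 Human gel-filtered platelets, aggregation induced by thrombin; IC50; n = 2.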

[2] = target: Integrin alpha-IIb/beta-3 (Homo sapiens, UniProt P05106+P08514); assay: In vitro inhibition of biotinylated fibrinogen binding to immobilized fibrinogen receptor.; format: protein-complex assay
Sequence of Integrin alpha-IIb/beta-3 (P05106 27-788 limits assumed): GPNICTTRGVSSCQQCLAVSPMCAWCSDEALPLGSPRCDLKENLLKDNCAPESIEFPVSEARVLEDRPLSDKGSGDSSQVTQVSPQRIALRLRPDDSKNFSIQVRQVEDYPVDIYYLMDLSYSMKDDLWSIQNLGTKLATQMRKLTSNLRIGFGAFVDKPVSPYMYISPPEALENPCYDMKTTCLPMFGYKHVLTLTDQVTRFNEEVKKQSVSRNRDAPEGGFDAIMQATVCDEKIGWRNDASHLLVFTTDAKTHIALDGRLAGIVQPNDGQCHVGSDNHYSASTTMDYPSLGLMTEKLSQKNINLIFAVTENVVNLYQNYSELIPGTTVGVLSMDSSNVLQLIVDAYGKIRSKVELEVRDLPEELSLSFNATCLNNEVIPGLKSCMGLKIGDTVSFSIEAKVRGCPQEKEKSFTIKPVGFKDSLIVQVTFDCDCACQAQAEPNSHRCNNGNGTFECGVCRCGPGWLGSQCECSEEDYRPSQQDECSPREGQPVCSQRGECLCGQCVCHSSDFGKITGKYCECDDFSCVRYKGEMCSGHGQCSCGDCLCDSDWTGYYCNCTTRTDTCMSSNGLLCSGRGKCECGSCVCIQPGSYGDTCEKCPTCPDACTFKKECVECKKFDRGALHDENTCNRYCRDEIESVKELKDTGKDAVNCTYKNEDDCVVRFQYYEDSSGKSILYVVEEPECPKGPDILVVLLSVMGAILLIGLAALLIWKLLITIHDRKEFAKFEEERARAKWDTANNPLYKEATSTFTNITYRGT
Sequence of Integrin alpha-IIb/beta-3 (P08514 32-887 limits assumed): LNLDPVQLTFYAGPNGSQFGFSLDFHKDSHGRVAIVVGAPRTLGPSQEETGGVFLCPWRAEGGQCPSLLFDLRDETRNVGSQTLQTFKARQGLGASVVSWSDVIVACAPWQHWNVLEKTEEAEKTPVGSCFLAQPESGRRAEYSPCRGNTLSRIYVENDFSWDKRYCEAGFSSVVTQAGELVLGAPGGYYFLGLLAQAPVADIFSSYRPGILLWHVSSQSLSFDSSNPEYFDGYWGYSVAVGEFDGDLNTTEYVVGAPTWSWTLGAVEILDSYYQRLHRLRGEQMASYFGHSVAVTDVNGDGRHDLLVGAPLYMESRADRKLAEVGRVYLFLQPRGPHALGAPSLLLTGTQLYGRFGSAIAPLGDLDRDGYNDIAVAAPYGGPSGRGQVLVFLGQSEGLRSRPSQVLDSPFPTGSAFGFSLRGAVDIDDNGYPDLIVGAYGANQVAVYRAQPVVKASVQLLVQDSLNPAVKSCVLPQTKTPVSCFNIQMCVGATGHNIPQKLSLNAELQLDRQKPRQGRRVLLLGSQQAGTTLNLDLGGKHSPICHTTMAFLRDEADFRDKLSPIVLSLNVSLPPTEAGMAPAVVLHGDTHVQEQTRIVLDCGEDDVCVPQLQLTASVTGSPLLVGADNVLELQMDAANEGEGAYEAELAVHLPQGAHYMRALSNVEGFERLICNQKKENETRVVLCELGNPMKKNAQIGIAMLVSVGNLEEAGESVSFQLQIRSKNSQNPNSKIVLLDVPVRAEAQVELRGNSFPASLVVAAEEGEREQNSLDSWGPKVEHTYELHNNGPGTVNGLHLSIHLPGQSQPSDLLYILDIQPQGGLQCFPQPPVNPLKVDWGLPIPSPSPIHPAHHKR
Sequence of Integrin alpha-IIb/beta-3 (P08514 891-1039 limits assumed): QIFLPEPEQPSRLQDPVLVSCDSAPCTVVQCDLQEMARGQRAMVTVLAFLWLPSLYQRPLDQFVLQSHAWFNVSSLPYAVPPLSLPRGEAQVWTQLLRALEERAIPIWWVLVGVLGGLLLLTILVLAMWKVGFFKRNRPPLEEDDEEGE
In short: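 Binding of biotinylated fibrinogen to immobilized purified GPIIb/IIIa, solid phase; IC50; n = 2.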

Canis familiaris [3] = assay: Inhibitory activity tested in ex vivo (canine) against ADP-induced platelet aggregation at the dose of 1 mg/kg; format: functional, Canis lupus familiaris; in short: as §1
Canis familiaris [4] = assay: Inhibitory activity tested in ex vivo (canine) against ADP-induced platelet aggregation at the dose of 10 mg/kg; format: functional, Canis lupus familiaris

Row | IC50 (Homo sapiens; Homo sapiens) [nM] | IC50 [2] [nM] | Compound | Duration (Canis familiaris [1]) [min] | also measured
1 | 30 | 0.66 | O=C(O)C[C@H](NC(=O)[C@@H]1CCCN(C(=O)CCC2CCNCC2)C1)c1cncc(CCc2ccccc2)c1 | 180 | –
2 | – | 3.6 | Nc1cccc(-c2cncc(C(CC(=O)O)NC(=O)C3CCCN(C(=O)CCC4CCNCC4)C3)c2)c1 (centres undefined) | – | –
3 | 60 | 0.36 | O=C(O)C[C@@H](NC(=O)[C@@H]1CCCN(C(=O)CCC2CCNCC2)C1)c1cccnc1 | 360 | –
4 | – | 42 | CC(C)(C)C#C[C@@H](CC(=O)O)NC(=O)[C@@H]1CCCN(C(=O)CCC2CCNCC2)C1 | – | –
5 | 20 | 0.14 | O=C(O)C[C@H](NC(=O)[C@@H]1CCCN(C(=O)CCC2CCNCC2)C1)c1ccc(Cl)nc1 | 210 | –
6 | – | 1.8 | O=C(O)CC(NC(=O)C1CCCN(C(=O)CCC2CCNCC2)C1)c1cncc(-c2ccccc2)c1 (centres undefined) | – | –
7 | 70 | 0.52 | O=C(O)C[C@H](NC(=O)[C@@H]1CCCN(C(=O)CCC2CCNCC2)C1)c1cncc(-c2ccccc2)c1 | – | –
8 | 2200 | 3.8 | O=C(C[C@H](NC(=O)[C@@H]1CCCN(C(=O)CCC2CCNCC2)C1)c1cccnc1)OCCC1CCCCC1 | 120 | –
9 | – | 14 | O=C(O)CC(NC(=O)C1CCCN(C(=O)CCC2CCNCC2)C1)c1cncc(-c2cccc([N+](=O)[O-])c2)c1 (centres undefined) | – | –
10 | 80 | 0.22 | O=C(O)C[C@H](C#Cc1ccccc1)NC(=O)[C@@H]1CCCN(C(=O)CCC2CCNCC2)C1 | – | Duration (Canis familiaris [3]): <30 min
11 | 31000 | 5.6 | CC(C)(C)C#C[C@H](CC(=O)O)NC(=O)[C@@H]1CCCN(C(=O)CCC2CCNCC2)C1 | – | –
12 | 36000 | 48 | CCOC(=O)C[C@@H](NC(=O)[C@@H]1CCCN(C(=O)CCC2CCNCC2)C1)c1ccc2c(c1)OCO2 | <30 | –
13 | – | 2 | O=C(O)CC(NC(=O)C1CCCN(C(=O)CCC2CCNCC2)C1)c1cncc(-c2ccsc2)c1 (centres undefined) | – | –
14 | – | 1.5 | O=C(O)CC(NC(=O)C1CCCN(C(=O)CCC2CCNCC2)C1)c1cncc(-c2cccs2)c1 (centres undefined) | – | –
15 | 300 | 2 | C#C[C@H](CC(=O)OCC)NC(=O)CCC(=O)Nc1ccc(C(=N)N)cc1 [XEMILOFIBAN] | >180 | –
16 | 41000 | 7.2 | COC(=O)C[C@H](NC(=O)[C@@H]1CCCN(C(=O)CCC2CCNCC2)C1)c1cccnc1 | 60 | –
17 | 600 | 1.7 | O=C(O)C[C@H](NC(=O)[C@H]1CN(C(=O)CCC2CCNCC2)CCN1)c1cccnc1 | – | –
18 | – | 12 | COc1ccccc1-c1cncc(C(CC(=O)O)NC(=O)C2CCCN(C(=O)CCC3CCNCC3)C2)c1 (centres undefined) | – | –
19 | 970 | 0.37 | O=C(O)C[C@@H](Cc1ccccc1)NC(=O)[C@@H]1CCCN(C(=O)CCC2CCNCC2)C1 | – | –
20 | 40 | 0.85 | O=C(O)C[C@H](NC(=O)[C@@H]1CCCN(C(=O)CCC2CCNCC2)C1)c1cncc(C#Cc2ccccc2)c1 | – | Duration (Canis familiaris [3]): <30 min
21 | 220 | 0.34 | O=C(O)C[C@H](NC(=O)[C@@H]1CCCN(C(=O)CCC2CCNCC2)C1)c1cnc(Cl)c(Cl)c1 | 150 | –
22 | 30 | 0.24 | C#Cc1cncc([C@H](CC(=O)O)NC(=O)[C@@H]2CCCN(C(=O)CCC3CCNCC3)C2)c1 | – | –
23 | 270 | 4.8 | O=C(O)CCNC(=O)[C@@H]1CCCN(C(=O)CCC2CCNCC2)C1 | 120 | –
24 | 840 | 0.24 | CN1CCC(CCC(=O)N2CCC[C@@H](C(=O)N[C@H](CC(=O)O)c3ccc4c(c3)OCO4)C2)CC1 | – | Duration (Canis familiaris [4]): 120 min
25 | 200 | 0.37 | O=C(O)C[C@H](NC(=O)[C@@H]1CCCN(C(=O)CCC2CCNCC2)C1)c1ccc(-c2ccsc2)nc1 | 150 | –

Row | IC50 (Homo sapiens; Homo sapiens) [nM] | IC50 [2] [nM] | Compound | Duration (Canis familiaris [1]) [min] | also measured
26 | 350 | 0.75 | N=CN1CCC(CCC(=O)N2CCC[C@@H](C(=O)N[C@@H](CC(=O)O)c3cccnc3)C2)CC1 | 90 | –
27 | – | 11 | COc1ccc(-c2cncc(C(CC(=O)O)NC(=O)C3CCCN(C(=O)CCC4CCNCC4)C3)c2)cc1 (centres undefined) | – | –
28 | 160 | 0.81 | O=C(O)C[C@H](NC(=O)[C@@H]1CCCN(C(=O)/C=C/C2CCNCC2)C1)c1cccnc1 | 210 | –
29 | – | 26 | O=C(O)CC(NC(=O)C1CCCN(C(=O)CCC2CCNCC2)C1)c1cncc(-c2cccc3ccccc23)c1 (centres undefined) | – | –
30 | – | 0.18 | O=C(O)C[C@@H](NC(=O)[C@@H]1CCCN(C(=O)CCC2CCNCC2)C1)c1cnc2ccccc2c1 (stereo in doubt; 33) | – | –
31 | 210 | 17.9 | O=C(N[C@H](Cc1ccccc1)[C@@H](O)C(=O)O)[C@@H]1CCCN(C(=O)CCC2CCNCC2)C1 | – | –
32 | 8000 | 13.5 | C[C@H](CC(=O)O)NC(=O)[C@@H]1CCCN(C(=O)CCC2CCNCC2)C1 | – | –
33 | 20 | 0.21 | O=C(O)C[C@H](NC(=O)[C@@H]1CCCN(C(=O)CCC2CCNCC2)C1)c1cncc(Br)c1 | 180 | –
34 | 140 | 0.58 | O=C(O)C[C@H](NC(=O)[C@@H]1CCN(C(=O)/C=C/C2CCNCC2)C1)c1cccnc1 | 360 | –
35 | 90 | 3.8 | COc1ncc([C@H](CC(=O)O)NC(=O)[C@@H]2CCCN(C(=O)CCC3CCNCC3)C2)cc1Cl | 30 | –
36 | 40 | 0.1 | O=C(O)C[C@@H](NC(=O)[C@@H]1CCCN(C(=O)CCC2CCNCC2)C1)c1ccc(Cl)s1 | – | –
37 | – | 36 | O=C(O)CC(NC(=O)C1CCCN(C(=O)CCC2CCNCC2)C1)c1cncc(-c2cc3ccccc3o2)c1 (centres undefined) | – | –
38 | 90 | 0.1 | O=C(O)C[C@@H](NC(=O)[C@@H]1CCCN(C(=O)CCC2CCNCC2)C1)c1cccs1 | – | –
39 | 1600 | 3.5 | O=C(O)C(O)CNC(=O)[C@@H]1CCCN(C(=O)CCC2CCNCC2)C1 (some centres undefined) | – | –
40 | – | 24 | Cc1ccc(-c2cncc(C(CC(=O)O)NC(=O)C3CCCN(C(=O)CCC4CCNCC4)C3)c2)cc1 (centres undefined) | – | –
41 | 3500 | 0.29 | O=C(O)C[C@@H](C#Cc1ccccc1)NC(=O)[C@@H]1CCCN(C(=O)CCC2CCNCC2)C1 | – | –
42 | – | 3 | O=C(O)CC(NC(=O)C1CCCN(C(=O)CCC2CCNCC2)C1)c1cccnc1 (centres undefined) | – | –
43 | 11800 | 66.8 | O=C(O)C[C@@H](NC(=O)[C@@H]1CCCN(C(=O)CCC2CCNCC2)C1)c1ncc(C(F)(F)F)cc1Cl | 30 | –
44 | 30 | 0.13 | Cc1ccc([C@H](CC(=O)O)NC(=O)[C@@H]2CCCN(C(=O)CCC3CCNCC3)C2)cn1 | 210 | –
45 | – | 57 | O=C(O)CC(NC(=O)C1CCCN(C(=O)CCC2CCNCC2)C1)c1cncc(-c2ccc(Cl)s2)c1 (centres undefined) | – | –
46 | – | 11 | COc1cccc(-c2cncc(C(CC(=O)O)NC(=O)C3CCCN(C(=O)CCC4CCNCC4)C3)c2)c1 (centres undefined) | – | –
47 | – | 3 | O=C(O)CC(NC(=O)C1CCCN(C(=O)CCC2CCNCC2)C1)c1cncc(Br)c1 (centres undefined) | – | –
48 | – | 0.37 | O=C(O)C[C@@H](NC(=O)[C@@H]1CCCN(C(=O)CCC2CCNCC2)C1)c1cnc2ccccc2c1 (stereo in doubt; 34) | – | IC50 (Homo sapiens): 1200 nM
49 | – | 57 | O=C(O)CC(NC(=O)C1CCCN(C(=O)CCC2CCNCC2)C1)c1cncc(-c2ccc3ccccc3c2)c1 (centres undefined) | – | –

Row | Compound | IC50 (Homo sapiens; Homo sapiens) [nM] | IC50 [2] [nM] | Duration (Canis familiaris [1]) [min] | also measured
50 | O=C(O)C[C@@H](NC(=O)[C@@H]1CCCN(C(=O)CCC2CCNCC2)C1)c1ccc2c(c1)OCO2 | 20 | 0.5 | 180 | –
